Assay results from different studies.
Each line is one published result; the experiments were not run side by side.
Observed: cell growth or viability

SMILES | cell line | assay | setting | quantity | value
Cc1nc(Nc2ncc(C(=O)Nc3c(C)cccc3Cl)s2)cc(N2CC[C@H](O)C2)n1 | Raji | ATP luminescence | 10 µM, 72 h | inhibition | -2%
O=C(NCCc1ccccc1)Nc1nc2cc(-c3ccc4ncn(CCN5CCOCC5)c(=O)c4c3)ccc2s1 | PC-9 | MTT | 72 h | IC50 | 8.14 µM
Oc1cccc(-c2nc(N3CCOCC3)c3oc4ncccc4c3n2)c1 | HCT-116 | CCK-8 | 1 µM | inhibition | 12.5%
CCCCCCCCCCCCCCCCCCOc1ccc(CC(=O)OCC[N+](CC)(CC)CC)cc1 | EKVX | SRB | 10 µM | inhibition | 12.5%
O=C(Nc1ccc(Cl)cc1)Nc1cccc(-c2cn(Cc3cccc(Br)c3)nn2)c1 | PC-9 | CCK-8 | 50 µM, 72 h | viability | 92.9%
NCCC(=O)Nc1ccccc1/N=c1\cc(-c2ccc3c(c2)OCCO3)oc2cc(F)ccc12 | HCT-116 | CCK-8 | 1 µM | inhibition | 11.5%
COc1cccc(NC(=O)Nc2nc3cc(-c4ccc5ncn(Cc6ccccc6)c(=O)c5c4)ccc3s2)c1 | PC-9 | MTT | 72 h | IC50 | > 20 µM
NCC(=O)Nc1ccccc1/N=c1\cc(-c2ccc3c(c2)OCCO3)oc2ccccc12 | HCT-116 | CCK-8 | 1 µM | inhibition | 16.4%
O=C(Nc1cccc(F)c1)Nc1nc2cc(-c3ccc4ncn(Cc5ccccc5)c(=O)c4c3)ccc2s1 | PC-9 | MTT | 72 h | IC50 | > 20 µM
Cc1ccccc1Cn1cc(-c2cccc(NC(=O)Nc3ccc(F)cc3)c2)nn1 | PC-9 | CCK-8 | 50 µM, 72 h | viability | 123%
O=C(NCc1cn(Cc2cccc(Cl)c2)nn1)Nc1ccc(Cl)cc1 | PC-9 | CCK-8 | 20 µM, 72 h | viability | 90.9%
COc1ccc(NC(=O)Nc2ccc(-c3cn(Cc4cccc(Cl)c4)nn3)cc2)cc1 | PC-9 | CCK-8 | 20 µM, 72 h | viability | 98.2%
O=C(Nc1cccc(-c2cn(Cc3ccc(Cl)cc3)nn2)c1)Nc1ccccc1Br | PC-9 | CCK-8 | 20 µM, 72 h | viability | 130%
COc1ccc(NC(=O)Nc2cccc(-c3cn(Cc4ccccc4C)nn3)c2)cc1 | PC-9 | CCK-8 | 20 µM, 72 h | viability | 121%
O=C(Nc1ccc(-c2cn(Cc3ccc(Br)cc3)nn2)cc1)Nc1ccccc1Br | PC-9 | CCK-8 | 50 µM, 72 h | viability | 106%
CCOc1ccc(-c2cc(C(=O)O)c(-c3ccc(Cl)cc3)o2)cc1 | HCT-116 | MTT | 48 h | EC50 | 78 µM
Cc1nc(NC(=O)N2CCC[C@H]2C(N)=O)sc1-c1ccnc(C(C)(C)C(F)(F)F)c1 | KYSE-510 | ATP luminescence | 5 days | EC50 | 1.5 µM
CCCS(=O)(=O)Oc1cc(C=NNC(=O)c2nc3ccccc3s2)ccc1OC | HCT-116 | MTT | 100 µM, 48 h | cell death | 42.7%
CCCCCCCCCCCCCCCCCCOc1ccccc1CC(=O)OCCC[N+](C)(C)C | EKVX | SRB | 10 µM | inhibition | 21%
O=C(Nc1ccc(F)cc1)Nc1nc2cc(-c3ccc4ncn(CCN5CCOCC5)c(=O)c4c3)ccc2s1 | PC-9 | MTT | 72 h | IC50 | > 20 µM
COc1ccc(NC(=O)NCc2cn(Cc3ccccc3C)nn2)cc1 | PC-9 | CCK-8 | 50 µM, 72 h | viability | 109%
O=C(Nc1ccccc1/N=c1\cc(-c2ccc3c(c2)OCO3)oc2ccccc12)N1CCOCC1 | HCT-116 | CCK-8 | 1 µM | inhibition | 11.2%
C[C@H](Nc1ccc2c(c1)OCCn1cc(N3C(=O)OC[C@H]3C(F)F)nc1-2)C(N)=O | SK-OV-3 | ATP luminescence | 5 days | EC50 | 0.0574 µM

SMILES | cell line | assay | setting | quantity | value
NCC(=O)Nc1ccccc1/N=c1\cc(-c2ccc3c(c2)OCO3)oc2c(N)cccc12 | HCT-116 | CCK-8 | 1 µM | inhibition | 14.3%
CCCCCCCCCCCCCCCCCCOc1ccccc1CC(=O)OCC[N+]1(C)CCCC1 | EKVX | SRB | 10 µM | inhibition | 46.1%
COc1ccc(NC(=O)Nc2cccc(-c3cn(Cc4cccc(Cl)c4)nn3)c2)cc1 | PC-9 | CCK-8 | 50 µM, 72 h | viability | 136%
O=C(NCc1cn(Cc2ccc(Br)cc2)nn1)Nc1ccc(Cl)cc1 | PC-9 | CCK-8 | 20 µM, 72 h | viability | 111%
N[C@@H](CO)C(=O)Nc1ccccc1/N=c1\cc(-c2ccc3c(c2)OCO3)oc2ccccc12 | HCT-116 | CCK-8 | 1 µM | inhibition | 12.2%
O=C(Nc1ccc(Cl)cc1)Nc1cccc(-c2cn(Cc3cccc(Cl)c3)nn2)c1 | PC-9 | CCK-8 | 20 µM, 72 h | viability | 102%
COc1ccc(NC(=O)Nc2cccc(-c3cn(Cc4ccc(Cl)cc4)nn3)c2)cc1 | PC-9 | CCK-8 | 20 µM, 72 h | viability | 147%
COc1cc(C=NNC(=O)c2nc3ccccc3s2)ccc1O | HCT-116 | MTT | 100 µM, 48 h | cell death | 44.6%
O=C(Nc1ccc(Cl)cc1)Nc1ccc(-c2cn(Cc3cccc(Cl)c3)nn2)cc1 | PC-9 | CCK-8 | 50 µM, 72 h | viability | 76.4%
NCCC(=O)Nc1ccccc1/N=c1\cc(-c2ccc3c(c2)OCO3)oc2ccccc12 | HCT-116 | CCK-8 | 1 µM | inhibition | 10.8%
O=C(Nc1cc(C(F)(F)F)cc(C(F)(F)F)c1)Nc1nc2cc(-c3ccc4ncn(Cc5ccccc5)c(=O)c4c3)ccc2s1 | PC-9 | MTT | 72 h | IC50 | > 20 µM
O=C(Nc1ccc(-c2cn(Cc3ccc(Cl)cc3)nn2)cc1)Nc1ccccc1Br | PC-9 | CCK-8 | 20 µM, 72 h | viability | 98.3%
CCCCCCCCCCCCCCCCCCOc1cccc(CC(=O)OCC[N+](CC)(CC)CC)c1 | EKVX | SRB | 10 µM | inhibition | 22.3%
O=C(Nc1ccc(Cl)cc1)Nc1ccc(-c2cn(Cc3ccc(Cl)cc3)nn2)cc1 | PC-9 | CCK-8 | 20 µM, 72 h | viability | 86%
O=C(Nc1cccc(C(F)(F)F)c1)Nc1nc2cc(-c3ccc4ncn(CCN5CCOCC5)c(=O)c4c3)ccc2s1 | PC-9 | MTT | 72 h | IC50 | > 20 µM
CCCCCCCCCCCCCCCCCCOc1ccccc1CC(=O)OCC[N+]1(C)CCOCC1 | EKVX | SRB | 10 µM | inhibition | 13.3%
COc1ccc(C=NNC(=O)c2nc3ccccc3s2)cc1O | HCT-116 | MTT | 100 µM, 48 h | cell death | 33.5%
O=C(Nc1ccc(Cl)cc1)Nc1nc2cc(-c3ccc4ncn(Cc5ccccc5)c(=O)c4c3)ccc2s1 | PC-9 | MTT | 72 h | IC50 | > 20 µM
CCCCCCCCCCCCCCCCCCOc1ccccc1CC(=O)OCC[N+](C)(C)C | EKVX | SRB | 10 µM | inhibition | 53.1%
COc1ccc(NC(=O)Nc2cccc(-c3cn(Cc4ccc(Br)cc4)nn3)c2)cc1 | PC-9 | CCK-8 | 20 µM, 72 h | viability | 141%
COc1ccc2/c(=N/c3ccccc3NC(=O)N3CCOCC3)cc(-c3ccc4c(c3)OCCO4)oc2c1 | HCT-116 | CCK-8 | 1 µM | inhibition | 11.6%
CCCCCCCCCCCCCCCCCCOc1ccc(CC(=O)OCC[N+]2(C)CCCCC2)cc1 | EKVX | SRB | 10 µM | inhibition | 2.11%
